# Most compounds without a hit are left out; they make up all but 3.4% or so of the library.
# MEKK2mut PB1 HTS: MEK5 binding signal on mutant MEKK2 PB1, primary screen, biochemical, multiplex bead flow cytometry, Alexa488-MEK5; Alexa488-MEK5 binding to MEKK2 mutant; percent response, % at 10 µM; 290,000 tested, 0.35% active; in the data active means percent response above about 24%, passing the limit was not always enough
# MEKK2 WT-MEK5: modulators of MEK5 binding to wildtype MEKK2, primary screen, biochemical, multiplex bead flow cytometry, Alexa488-MEK5; Mitogen-activated protein kinase kinase kinase 2 (Homo sapiens), Q9Y2U5; Alexa488-MEK5 binding to MEKK2 WT; actives lie on both sides; binding response (% of control), % at 10 µM; 290,000 tested, 1.1% active; in the data active means binding response below about 67% or above about 130%
# MEKK3 PB1 HTS: modulators of MEKK3-MEK5 PB1 binding, primary screen, biochemical, wildtype MEKK3, multiplex bead flow cytometry, Alexa488-MEK5; binding response (% of control), % at 10 µM; Mitogen-activated protein kinase kinase kinase 3 (Homo sapiens), Q99759; bead-based flow cytometry, Alexa488-MEK5 binding to MEKK3; actives lie on both sides; 0 = blocked by unlabeled MEK5, 100 = vehicle; 290,000 tested, 1.4% active;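 active means binding response more than 3 SD above or below the average of its plate-row segment, actives on both sides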;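 further: Alexa488 bead fluorescence after subtracting the streptavidin-only scavenger bead signal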
# Target sequence (Q99759 whole entry, looked up): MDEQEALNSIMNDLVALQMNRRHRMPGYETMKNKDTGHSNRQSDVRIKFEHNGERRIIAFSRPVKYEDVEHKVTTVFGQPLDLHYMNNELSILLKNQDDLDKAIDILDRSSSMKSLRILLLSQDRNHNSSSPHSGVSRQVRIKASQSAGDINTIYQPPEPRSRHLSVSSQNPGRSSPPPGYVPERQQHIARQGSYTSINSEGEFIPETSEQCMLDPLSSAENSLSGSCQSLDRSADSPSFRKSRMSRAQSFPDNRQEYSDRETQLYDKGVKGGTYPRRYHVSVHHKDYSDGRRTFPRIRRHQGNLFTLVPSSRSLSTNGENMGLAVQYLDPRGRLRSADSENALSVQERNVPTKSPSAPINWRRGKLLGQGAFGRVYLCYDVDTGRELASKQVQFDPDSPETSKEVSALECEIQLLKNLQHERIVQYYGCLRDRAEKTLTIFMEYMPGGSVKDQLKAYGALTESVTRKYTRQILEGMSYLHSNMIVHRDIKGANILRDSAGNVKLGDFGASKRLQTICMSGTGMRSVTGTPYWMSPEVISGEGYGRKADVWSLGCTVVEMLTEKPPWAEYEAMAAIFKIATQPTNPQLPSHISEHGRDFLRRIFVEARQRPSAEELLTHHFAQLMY
# IMP-1 inhibitor: IMP-1 metallo-beta-lactamase inhibitors, primary screen, biochemical, epi-absorbance readout, Pseudomonas aeruginosa enzyme; metallo-beta-lactamase IMP-1 (Pseudomonas aeruginosa); purified IMP-1, nitrocefin hydrolysis, epi-absorbance fluorescence; inhibition, % at 5.6 µM; 290,000 tested, 0.45% active; AID 1556, 2009;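 active means inhibition above the mean plus 3 SD of all compounds in the same screening run, cut at about 4.5% in these data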
#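 System – purified recombinant IMP-1 beta-lactamase · Input – IMP-1 dispensed at 0.2 nM · Timing – 15 min preincubation plus 25 min reaction at 25 °C · Signal – Epi-absorbance fluorescence, 480 nm excitation, 530 nm emission · Measure – percent IMP-1 inhibition derived from blank-referenced optical density · Controls – Enzyme-plus-DMSO low control, enzyme-free DMSO high control · Replication – singlicate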
# VIM-2 inh: VIM-2 metallo-beta-lactamase inhibitors, primary screen, biochemical, epi-absorbance readout, Pseudomonas aeruginosa enzyme | purified VIM-2, nitrocefin hydrolysis, epi-absorbance fluorescence | inhibition, % at 5.6 µM | 290,000 tested, 0.89% active | AID 1527, 2009;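 active means inhibition above the mean of all tested compounds plus 3 SD, cutoff set per screening run, cut at about 7.5% in these data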;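 further: red hydrolysis product quenches plate fluorescence so inhibitors raise well fluorescence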
# MEKK2wt confirm: modulators of MEK5 binding to wildtype MEKK2, confirmation, biochemical, single concentration, multiplex bead flow cytometry. 5,900 tested, 2.4% active. Alexa488-MEK5 binding to MEKK2 WT; actives lie on both sides. shares compounds with MEKK3 PB1 HTS. binding response (% of control), % at 10 µM. AID 1892, 2009; in the data active means binding response below about 16% or above about 210%; inactive means in between
# MEKK2mut-MEK5: mutant MEKK2 PB1-MEK5 binding signal retest – biochemical, single concentration, multiplex bead flow cytometry, confirmation | shares compounds with MEKK3 PB1 HTS | 5,900 tested, 2% active | Alexa488-MEK5 binding to MEKK2 mutant | percent response, % at 10 µM; in the data active means percent response mostly above about 71%, no sharp cut-off; inactive means mostly below about 38%;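 further: higher means compound restores mutant binding toward wildtype level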
# MEKK3 confirm: MEKK3 wild-type PB1 binding to MEK5, inhibitors, confirmation, biochemical, bead multiplex flow cytometry, single concentration, wildtype. shares compounds with MEKK3 PB1 HTS. Alexa488-MEK5 binding to MEKK3; hits give low values. binding response (% of control), % at 10 µM. 5,900 tested, 1.8% active;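 active means binding response below 72% of control, or above a set upper limit, though filed actives all read lower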
# A number is an active result; - = inactive; . = no result shown; ! = not active in a repeat; [ ] = dose if it differs, or a comment.
SMILES,MEKK2mut PB1 HTS,MEKK2 WT-MEK5,MEKK3 PB1 HTS,IMP-1 inhibitor,VIM-2 inh,MEKK2wt confirm,MEKK2mut-MEK5,MEKK3 confirm
Cc1ccc(S(=O)(=O)n2ccc3c(OCCOCCNCc4ccc(F)cc4)cccc32)cc1,54.0,225.0,-,-,-,-,-,-
O=[N+]([O-])c1ccc(C[n+]2cccc3c4ccccc4ccc32)cc1,-,8.0[inhibitor],-,-,-,-,-,-
CC(C)(C)C(=O)NC(=S)Nc1ccc(C(F)(F)F)cc1,-,-,-,-,-,.,.,.
COC(=O)C1CCC(C)(C(=O)Nc2ccccc2)C1(C)C (stereo not drawn),-,3.0[inhibitor],3.0[inhibitor],-,-,-,-,-
Cc1ccc(NS(=O)(=O)c2cccc(C(=O)N/N=C/c3ccc4c(c3)OCCO4)c2)c(C)c1,-,-,129,-,-,-,-,-
O=C(C[n+]1cc(-c2ccccc2)n2c1CCCCC2)c1ccc(Cl)cc1,-,142,-,-,-,-,-,-
CCCCOC(=O)C1[C@H]2C(=O)N(CCc3ccccc3)C[C@]23C=C[C@H]1O3 (stereo partly drawn),-,-,-,-,-,.,.,.
CCC(C)c1ccc(S(=O)(=O)N2CCN(C(C)CC(=O)O)CC2)cc1 (stereo not drawn),-,-,-,-,-,.,.,.
CCn1c(=O)n(CCc2ccccc2)c(=O)c2c3c(sc21)CCCC3,-,-,-,-,-,.,.,.
Cc1nc2cc(C(=O)NCc3ccc4c(c3)OCO4)ccc2n1-c1ccc(Br)cc1,-,-,65.0[inhibitor],-,-,-,-,-
Clc1cccc(N/N=C(\Cc2nc3ccccc3[nH]2)c2ccccc2)c1,-,138.0,138.0,-,-,-,-,-
COc1ccc(CCNC(=O)CN(c2ccc(OC)cc2)S(C)(=O)=O)cc1,-,-,-,-,-,.,.,.
Cc1cc(N2CCN(C)CC2)nc2ccc(NC(=S)NCCCN3CCc4ccccc4C3)cc12,-,173,-,-,-,-,-,-
Cc1cc2ccccc2n1CCNC(=O)c1ccc(S(=O)(=O)N2CCOCC2)cc1,-,.,57[inhibitor],-,-,-,-,-
O=C(CSc1nnc(NC(=O)C2CC(=O)N(c3ccc(F)cc3)C2)s1)NCC1CCCO1 (stereo not drawn),-,-,-,-,-,.,.,.
O=C(CSc1nc2ccccc2c(=O)n1-c1ccc(OC(F)F)cc1)NCc1cccs1,-,-,138.0,-,-,-,-,-
O=C(CCCSc1nnnn1-c1cccc2ccccc12)c1ccc(F)cc1,-,-,-,-,-,.,.,.
CCC(C)n1c(=S)[nH]c2ccccc2c1=O (stereo not drawn),-,-,-,-,-,.,.,.
CCCc1cc(=O)[nH]c(SCC(=O)Nc2c(C)cccc2C)n1,-,-,-,-,-,.,.,.
Cc1ccc(N2CCN(c3ccc(C)cc3)C2c2cccnc2)cc1,-,-,-,-,-,.,.,.
CCN1/C(=C/c2ccc3cc(C)ccc3[n+]2CC)Sc2cc(C)ccc21,-,11.0[inhibitor],51.0[inhibitor],-,-,-,-,-
NC(=O)C1CCN(C(=O)NC(=O)c2ccccc2)CC1,-,-,-,-,-,.,.,.
COc1ccc(-n2cc(CNCCN3CCOC3=O)c(-c3ccccc3Cl)n2)cc1,-,-,-,-,-,.,.,.
CCN1CCc2nc(NC(=O)Cc3ccc4c(c3)OCCO4)sc2C1,-,140.0,-,-,-,-,-,-
O=C(c1ccccc1F)N1CCN(S(=O)(=O)c2ccc3c(c2)OCCO3)CC1,-,-,-,-,-,.,.,.
SMILES,MEKK2mut PB1 HTS,MEKK2 WT-MEK5,MEKK3 PB1 HTS,IMP-1 inhibitor,VIM-2 inh,MEKK2wt confirm,MEKK2mut-MEK5,MEKK3 confirm
CCN1C(=O)/C(=C/C=C2/Sc3ccc4ccccc4c3N2CCO)SC1=S,-,8.0[inhibitor],-,-,-,-,-,-
O=c1cc(CSc2nnc(COc3ccccc3)o2)c2ccccc2[nH]1,-,-,125,-,-,-,-,-
CCCCCCCCCn1c2c(c(=N)c3c1CCC3)CCCC2,-,177,-,-,-,-,-,-
CCc1ccc(C(=O)NC(CCSC)C(=O)OC)cc1 (stereo not drawn),-,3.0[inhibitor],3.0[inhibitor],-,-,-,-,-
COc1ccc(C(=O)CSc2nc(N)nc(SC)c2C#N)cc1,-,-,-,-,-,.,.,.
O=C(c1cc([N+](=O)[O-])ccc1N1CCOCC1)N1CCN(c2ccccc2)CC1,-,-,-,-,-,.,.,.
CCC(C)n1c(SCc2ccccc2)nc2ccsc2c1=O (stereo not drawn),-,-,151,-,-,-,-,-
Cc1ccc(/C=C\c2nccc3c2[nH]c2ccccc23)cc1,-,174.0,-,-,-,-,-,-
CC(=O)OCC1=C(C(=O)O)N2C(=O)C(NC(=O)C(C)Cn3nc(C)c(Cl)c3C)C2SC1 (stereo not drawn),-,-,-,-,-,.,.,.
O=C(Nc1nc2ccsc2c(=O)s1)C1CCC1,-,-,129.0,-,-,-,-,-
CCOC(=O)Cc1csc(NC(=O)c2c(O)c3ccccc3n(CC(C)C)c2=O)n1,-,-,73.0[inhibitor],-,-,-,-,-
COc1cc(C(=O)NC(=S)Nc2ccc([N+](=O)[O-])cc2C)cc(OC)c1OC,-,-,-,-,-,.,.,.
CN1CCC(=C2c3ccccc3CCc3sccc32)CC1,-,155!,-,-,-,-,-,-
CCOC(=O)C1(C)NC(c2cc(OC)c(OC)c(OC)c2)C2C(=O)N(CC)C(=O)C21 (stereo not drawn),-,2.0[inhibitor],2.0[inhibitor],-,-,-,-,-
CC(C)c1ccc(NC(=O)C(c2ccc3c(c2)OCO3)N2CCN(C(=O)c3ccco3)CC2)cc1 (stereo not drawn),-,-,-,-,-,.,.,.
Cc1cccc(C(=O)N(Cc2nc3ccccc3c(=O)[nH]2)C2CCCCC2)c1,-,-,74[inhibitor],-,-,-,-,-
Cc1cccc(N2CCN(Cc3ccc([N+](=O)[O-])o3)CC2)c1C,-,-,-,-,-,.,.,.
COc1ccc(C2=NN(CCC(=O)NC3CCC(C)CC3)C(=O)CC2)cc1 (stereo not drawn),-,-,-,-,-,.,.,.
COc1cccc2sc(N(CCCN(C)C)C(=O)COc3ccc(Cl)cc3)nc12,-,168.0,-,-,-,-,-,-
O=C(Nc1ccc(N2CCOCC2)c(C(=O)O)c1)c1ccco1,-,-,-,-,-,.,.,.
CCN(CC1CCCO1)C(=O)c1cc(COc2ccc(F)cc2F)on1 (stereo not drawn),-,-,-,-,-,.,.,.
C=CCC(C)(NCc1ccccc1)c1ccco1 (stereo not drawn),-,2.0[inhibitor],2.0[inhibitor],-,-,-,-,-
